Data taken from PubChem BioAssay.
The source made the active and inactive calls.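 How the source made its calls: active means duplicate-averaged activation above buffer control mean plus 5 SD of those controls; inactive means the rest.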

Experiment: thallium flux activation in parental CHO cells, counter-screen for KCNQ1 potentiator project (AID 493006);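 on activation: fluorescence ratio of max minus min over baseline after K+ and Tl+ depolarization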
Details: parental CHO-K1 cells, FluxOR thallium flux, at 10 µM; hits give high values
Method in brief: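 Material: untransfected host CHO-K1 cells with FluxOR thallium dye. Timing: overnight 37 °C plating, 90 min RT dye, 20 min compound. Detection: kinetic FluxOR fluorescence, 10 s baseline, 110 s after stimulus. Read-out basis: max-minus-min fluorescence over baseline, percent of buffer-to-R-L3 span. Replicates: duplicate wells per compound, percent values averaged.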

SMILES | activation | outcome
O=C(CCN1CCc2ccccc2CC1)c1ccc2c(c1)OCCO2 | 150% (active) | 
Cc1sc(NC(=O)CS(=O)(=O)c2ccccc2)c(C#N)c1C |  | inactive
COc1ccc(N(Cc2ccccc2)S(=O)(=O)c2cccc(C(=O)O)c2)cc1 |  | inactive
CC/C(=N/NC(=O)c1ccc(Br)o1)c1ccc(Cl)cc1 |  | inactive
Cc1sc2nc(CSc3ccccc3)nc(N3CCN(C)CC3)c2c1C |  | inactive
Cn1c(=O)nc2n(Cc3ccccc3)c3ccccc3cc-2c1=O |  | inactive
CCOC(=O)NC(=S)Nc1ccc(C(C)(C)C)cc1Br | 213% (active) | 
Oc1ccc2ccccc2c1N=Nc1nccs1 | 328% (active) | 
O=c1[nH]c2ccc(Cl)cc2c(-c2ccccc2)c1N1CCN(CCO)CC1 |  | inactive
Cc1ccc(Nc2c([N+](=O)[O-])ccc3nonc23)c(C)c1 |  | inactive
COc1cccc2sc(NNC(=O)c3nc4ccccc4s3)nc12 | 300% (active) | 
N#Cc1ccccc1NS(=O)(=O)c1cc2c3c(c1)CCC(=O)N3CCC2 |  | inactive
NC(=S)Nc1nc2ccccc2s1 | 165% (active) | 
Cc1cc(/C=N/NC(=O)c2nn(C)cc2Cl)c(C)n1-c1cccc(Br)c1 |  | inactive
Cc1ccc(-c2c(C)n([O-])c3c([n+]2=O)CCCC3)o1 |  | inactive
CCCN(Cc1ccccc1)C(=S)NC(=O)c1ccccc1[N+](=O)[O-] | 430% (active) | 
CCC1Oc2ccc(C)cc2N(CC(=O)N(Cc2ccc(C)o2)C2CC(C)(C)NC(C)(C)C2)C1=O (stereo not drawn) | 152% (active) | 
COc1cc(/C=N/Nc2snc(SC)c2C#N)ccc1O |  | inactive
